# Activity calls are given as the source filed them. No cut-off for these calls is given here.
# What was measured:
# Acetylcholinesterase [1] = target: Acetylcholinesterase (Anopheles gambiae, UniProt Q869C3, G122S); assay: Inhibition of recombinant full length Anopheles gambiae AChE1 G122S mutant expressed in baculovirus-infected Sf9 insect cells using acetylthiocholine iodide as substrate measured over 60 secs by Ellman's method
# Aedes aegypti [2] = assay: Insecticidal activity against five days old adult Aedes aegypti Mombasa assessed as mortality at 10 mM applied topically on upper part of pronotum after 48 hrs (reference value: 3 to 15%); type: functional; details: topical
# Anopheles gambiae [3] = assay: Insecticidal activity against five days old adult Anopheles gambiae Kisumu assessed as mortality at 10 mM applied topically on upper part of pronotum after 24 hrs (reference value: 8 to 16%); type: functional; details: topical
# Aedes aegypti [4] = assay: Insecticidal activity against five days old adult Aedes aegypti Mombasa assessed as mortality at 0.2 nmol applied topically on upper part of pronotum after 24 hrs; type: functional
# Aedes aegypti [5] = assay: Insecticidal activity against 3rd instar larvae of Aedes aegypti Mombasa assessed as mortality at 500 uM administered via de-chlorinated tap water after 48 hrs (reference value: 0 to 2%); type: functional
# Aedes aegypti [6] = assay: Insecticidal activity against 3rd instar larvae of Aedes aegypti Mombasa assessed as mortality at 50 uM administered via de-chlorinated tap water after 24 hrs; type: functional
# How it was run: (§1)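 Kenyan strains were reared at 27-28 °C, about 80% humidity, 12/12 h light. Per compound and concentration, 25 third-instar larvae were placed in 100 ml de-chlorinated water containing the compound and kept under insectary conditions. The negative control was plain water; the positive control was propoxur at 25 µM. Mortality was scored at 24 h; 75 treated and 50 control larvae in total.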
# Aedes aegypti [7] = assay: Insecticidal activity against 3rd instar larvae of Aedes aegypti Mombasa assessed as mortality at 300 uM administered via de-chlorinated tap water after 24 hrs; type: functional; how it was run: as §1
# Anopheles gambiae [8] = assay: Insecticidal activity against five days old adult Anopheles gambiae Kisumu assessed as mortality at 0.1 mM applied topically on upper part of pronotum after 24 hrs (reference value: 0%); type: functional; details: topical
# Anopheles gambiae [9] = assay: Insecticidal activity against five days old adult Anopheles gambiae Kisumu assessed as mortality at 2 mM applied topically on upper part of pronotum after 24 hrs (reference value: 3 to 17%); type: functional; details: topical
# Anopheles gambiae [10] = assay: Insecticidal activity against 3rd instar larvae of Anopheles gambiae Kisumu assessed as mortality at 300 uM administered via de-chlorinated tap water after 48 hrs; type: functional
# Anopheles gambiae [11] = assay: Insecticidal activity against five days old adult Anopheles gambiae Kisumu assessed as mortality at 1 nmol applied topically on upper part of pronotum after 24 hrs; type: functional
# Anopheles gambiae [12] = assay: Insecticidal activity against five days old adult Anopheles gambiae Kisumu assessed as mortality at 0.01 nmol applied topically on upper part of pronotum after 24 hrs; type: functional
# Acetylcholinesterase [13] = target: T1, Acetylcholinesterase (Anopheles gambiae, UniProt Q869C3); assay: Inhibition of AChE1 in Anopheles gambiae body extract using acetylthiocholine iodide as substrate measured over 60 secs by Ellman's method
# Anopheles gambiae [14] = assay: Insecticidal activity against 3rd instar larvae of Anopheles gambiae Kisumu assessed as mortality at 50 uM administered via de-chlorinated tap water after 24 hrs; type: functional; how it was run: as §1
# Aedes aegypti [15] = assay: Insecticidal activity against five days old adult Aedes aegypti Mombasa assessed as mortality at 2 mM applied topically on upper part of pronotum after 24 hrs (reference value: 2 to 10%); type: functional; details: topical
# Anopheles gambiae [16] = assay: Insecticidal activity against 3rd instar larvae of Anopheles gambiae Kisumu assessed as mortality at 500 uM administered via de-chlorinated tap water after 24 hrs; type: functional; how it was run: as §1
# Anopheles gambiae [17] = assay: Insecticidal activity against five days old adult Anopheles gambiae Kisumu assessed as mortality at 0.2 nmol applied topically on upper part of pronotum after 24 hrs; type: functional
# Anopheles gambiae [18] = assay: Insecticidal activity against 3rd instar larvae of Anopheles gambiae Kisumu assessed as mortality at 50 uM administered via de-chlorinated tap water after 48 hrs; type: functional
# Aedes aegypti [19] = assay: Insecticidal activity against five days old adult Aedes aegypti Mombasa assessed as mortality at 1 nmol applied topically on upper part of pronotum after 24 hrs; type: functional
# Aedes aegypti [20] = assay: Insecticidal activity against 3rd instar larvae of Aedes aegypti Mombasa assessed as mortality at 300 uM administered via de-chlorinated tap water after 48 hrs (reference value: 0%); type: functional
# Aedes aegypti [21] = assay: Insecticidal activity against 3rd instar larvae of Aedes aegypti Mombasa assessed as mortality at 50 uM administered via de-chlorinated tap water after 48 hrs (reference value: 0 to 4%); type: functional
# Aedes aegypti [22] = assay: Insecticidal activity against five days old adult Aedes aegypti Mombasa assessed as mortality at 2 mM applied topically on upper part of pronotum after 48 hrs (reference value: 3 to 12%); type: functional; details: topical
# [23] = Selectivity ratio of IC50 for recombinant human AChE expressed in HEK293F cells to IC50 for recombinant full length Anopheles gambiae AChE1 expressed in baculovirus-infected Sf9 insect cells
# How it was run: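 Ratio of the hAChE IC50 divided by the higher of the AgAChE1 or AaAChE1 IC50. Each IC50 came from an Ellman assay (1 mM acetylthiocholine, 0.2 mM DTNB, pH 7.4, 30 °C) with eight concentrations up to 1 mM, using 2-3 replicates.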
# Anopheles gambiae [24] = assay: Insecticidal activity against 3rd instar larvae of Anopheles gambiae Kisumu assessed as mortality at 300 uM administered via de-chlorinated tap water after 24 hrs; type: functional; how it was run: as §1
# Aedes aegypti [25] = assay: Insecticidal activity against five days old adult Aedes aegypti Mombasa assessed as mortality at 10 mM applied topically on upper part of pronotum after 24 hrs (reference value: 3 to 15%); type: functional; details: topical
# Acetylcholinesterase [26] = target: T2, Acetylcholinesterase (Homo sapiens, UniProt P22303); assay: Inhibition of recombinant human AChE expressed in HEK293F cells using acetylthiocholine iodide as substrate measured over 60 secs by Ellman's method; set-up: species or system HEK293
# Anopheles gambiae [27] = assay: Insecticidal activity against five days old adult Anopheles gambiae Kisumu assessed as mortality at 10 mM applied topically on upper part of pronotum after 48 hrs (reference value: 14 to 22%); type: functional; details: topical
# Aedes aegypti [28] = assay: Insecticidal activity against 3rd instar larvae of Aedes aegypti Mombasa assessed as mortality at 500 uM administered via de-chlorinated tap water after 24 hrs; type: functional; how it was run: as §1
# Acetylcholinesterase [29] = target: T1, Acetylcholinesterase; assay: Inhibition of AChE1 in Anopheles gambiae head extract using acetylthiocholine iodide as substrate measured over 60 secs by Ellman's method
# [30] = (§2) Inhibition of recombinant full length Aedes aegypti AChE1 expressed in baculovirus-infected Sf9 insect cells using acetylthiocholine iodide as substrate measured over 60 secs by Ellman's method
# How it was run: (§3)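 Secreted, non-purified recombinant enzyme in growth medium, tested as enzyme source. Ellman assay at 30 °C in 0.1 M phosphate buffer pH 7.4 with 0.2 mM DTNB and 1 mM acetylthiocholine iodide; A412 followed over 60 s. Compound (100 mM DMSO stock) tested at eight concentrations, maximum 1 mM. Activity set relative to eight uninhibited controls per plate; IC50 from three-parameter variable-slope fit; 2-3 independent replicates.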
# Anopheles gambiae [31] = assay: Insecticidal activity against 3rd instar larvae of Anopheles gambiae Kisumu assessed as mortality at 500 uM administered via de-chlorinated tap water after 48 hrs; type: functional
# Acetylcholinesterase [32] = target: T1, Acetylcholinesterase; assay: (§4) Inhibition of recombinant full length Anopheles gambiae AChE1 expressed in baculovirus-infected Sf9 insect cells using acetylthiocholine iodide as substrate measured over 60 secs by Ellman's method
# Anopheles gambiae [33] = assay: Insecticidal activity against five days old adult Anopheles gambiae Kisumu assessed as mortality at 6.25 ng applied topically on upper part of pronotum after 24 hrs; type: functional
# Anopheles gambiae [34] = assay: Insecticidal activity against 3rd instar larvae of Anopheles gambiae Kisumu assessed as mortality at 25 uM administered via de-chlorinated tap water after 24 hrs; type: functional; how it was run: as §1
# Anopheles gambiae [35] = assay: Insecticidal activity against 3rd instar larvae of Anopheles gambiae Kisumu assessed as mortality at 25 uM administered via de-chlorinated tap water after 48 hrs; type: functional
# Anopheles gambiae [36] = assay: Insecticidal activity against five days old adult Anopheles gambiae Kisumu assessed as mortality at 100 mM applied topically on upper part of pronotum after 48 hrs (reference value: 15 to 24%); type: functional; details: topical
# Anopheles gambiae [37] = assay: Insecticidal activity against five days old adult Anopheles gambiae Kisumu assessed as mortality at 2 mM applied topically on upper part of pronotum after 48 hrs (reference value: 13 to 38%); type: functional; details: topical
# Aedes aegypti [38] = assay: Insecticidal activity against five days old adult Aedes aegypti Mombasa assessed as mortality at 10 nmol applied topically on upper part of pronotum after 24 hrs; type: functional
# Anopheles gambiae [39] = assay: Insecticidal activity against five days old adult Anopheles gambiae Kisumu assessed as mortality at 10 nmol applied topically on upper part of pronotum after 24 hrs; type: functional
# Aedes aegypti [40] = assay: Insecticidal activity against five days old adult Aedes aegypti Mombasa assessed as mortality at 100 mM applied topically on upper part of pronotum after 24 hrs (reference value: 3%); type: functional; details: topical
# Anopheles gambiae [41] = assay: Insecticidal activity against five days old adult Anopheles gambiae Kisumu assessed as mortality at 100 mM applied topically on upper part of pronotum after 24 hrs (reference value: 9 to 10%); type: functional; details: topical
# Aedes aegypti [42] = assay: Insecticidal activity against five days old adult Aedes aegypti Mombasa assessed as mortality at 100 mM applied topically on upper part of pronotum after 48 hrs (reference value: 7 to 8%); type: functional; details: topical
# Aedes aegypti [43] = assay: Inhibition of recombinant full length Aedes aegypti AChE1 expressed in baculovirus-infected Sf9 insect cells at 1 mM using acetylthiocholine iodide as substrate measured over 60 secs by Ellman's method; how it was run: as §3
# [44] = target: Acetylcholinesterase (Anopheles gambiae) (UniProt Q869C3); assay: Inhibition of recombinant full length Anopheles gambiae AChE1 expressed in baculovirus-infected Sf9 insect cells at 1 mM using acetylthiocholine iodide as substrate measured over 60 secs by Ellman's method; how it was run: as §3
# Aedes aegypti [45] = assay: as §2; how it was run: as §3
# [46] = target: Acetylcholinesterase (Anopheles gambiae) (UniProt Q869C3); assay: as §4
# [47] = tested on: Acetylcholinesterase (Anopheles gambiae), Q869C3 [G122S]; assay: Inhibition of recombinant full length Anopheles gambiae AChE1 G122S mutant expressed in baculovirus-infected Sf9 insect cells up to 1 mM using acetylthiocholine iodide as substrate measured over 60 secs by Ellman's method; how it was run: as §3
# Acetylcholinesterase [48] = target: T2, Acetylcholinesterase; assay: Inhibition of recombinant human AChE expressed in HEK293F cells up to 1 mM using acetylthiocholine iodide as substrate measured over 60 secs by Ellman's method; details: HEK293; how it was run: as §3
Structure (SMILES),IC50 (Acetylcholinesterase [1]) [µM],mortality at 10000 µM (Aedes aegypti [2]) [%],mortality at 10000 µM (Anopheles gambiae [3]) [%],mortality (Aedes aegypti [4]) [%],mortality at 500 µM (Aedes aegypti [5]) [%],mortality at 50 µM (Aedes aegypti [6]) [%],mortality at 2000 µM (Anopheles gambiae [9]) [%],mortality (Anopheles gambiae [11]) [%],mortality at 50 µM (Anopheles gambiae [14]) [%],mortality at 2000 µM (Aedes aegypti [15]) [%],mortality at 500 µM (Anopheles gambiae [16]) [%],mortality (Anopheles gambiae [17]) [%],mortality at 50 µM (Anopheles gambiae [18]) [%],mortality (Aedes aegypti [19]) [%],mortality at 50 µM (Aedes aegypti [21]) [%],mortality at 2000 µM (Aedes aegypti [22]) [%],mortality at 10000 µM (Aedes aegypti [25]) [%],IC50 (Acetylcholinesterase [26]) [µM],mortality at 10000 µM (Anopheles gambiae [27]) [%],mortality at 500 µM (Aedes aegypti [28]) [%],also measured
COc1ccc(NC(=S)NCCN2CCOCC2)cc1Cl,84,10,72,5,100,8,22,70,1,5,100,22,3,0,13,5,3,14,77,97,mortality at 300 µM (Aedes aegypti [7]): 64%; mortality at 100 µM (Anopheles gambiae [8]): 0%; mortality at 300 µM (Anopheles gambiae [10]): 100%; mortality (Anopheles gambiae [12]): 0%; IC50 (Acetylcholinesterase [13]): 0.15 µM; mortality at 300 µM (Aedes aegypti [20]): 80%; Ratio IC50 [23]: 117; mortality at 300 µM (Anopheles gambiae [24]): 100%; IC50 (Acetylcholinesterase [29]): 0.19 µM; IC50 [30]: 0.09 µM; mortality at 500 µM (Anopheles gambiae [31]): 100%; IC50 (Acetylcholinesterase [32]): 0.12 µM
CNC(=O)Oc1ccccc1OC(C)C [PROPOXUR],,,,,,,,,,,,,,,,,,,,,mortality (Anopheles gambiae [33]): 100%; mortality at 25 µM (Anopheles gambiae [34]): 100%; mortality at 25 µM (Anopheles gambiae [35]): 100%
COc1ccc(NC(=S)NCCN(C)C)cc1,> 200,21,43,1,3,4,17,32,4,11,3,0,5,0,5,11,12,> 200,50,1,mortality at 100000 µM (Anopheles gambiae [36]): 67%; mortality at 2000 µM (Anopheles gambiae [37]): 36%; mortality (Aedes aegypti [38]): 12%; mortality (Anopheles gambiae [39]): 55%; mortality at 100000 µM (Aedes aegypti [40]): 12%; mortality at 100000 µM (Anopheles gambiae [41]): 59%; mortality at 100000 µM (Aedes aegypti [42]): 17%; IC50 [30]: > 200 µM; mortality at 500 µM (Anopheles gambiae [31]): 16%; IC50 (Acetylcholinesterase [32]): > 200 µM
COc1ccccc1NC(=S)NCCN(C)C,50,15,9,8,7,7,16,0,5,8,3,16,7,10,7,13,10,120,20,5,inhibition (Aedes aegypti [43]): 50%; inhibition [44]: 50%; mortality at 100000 µM (Anopheles gambiae [36]): 73%; mortality at 2000 µM (Anopheles gambiae [37]): 23%; mortality (Aedes aegypti [38]): 10%; IC50 (Acetylcholinesterase [13]): 7.6 µM; mortality (Anopheles gambiae [39]): 57%; mortality at 100000 µM (Aedes aegypti [40]): 10%; mortality at 100000 µM (Anopheles gambiae [41]): 61%; Ratio IC50 [23]: 17; IC50 (Acetylcholinesterase [29]): 7.1 µM; mortality at 100000 µM (Aedes aegypti [42]): 18%; inhibition (Aedes aegypti [45]): Dose-dependent effect; IC50 [30]: 6 µM; mortality at 500 µM (Anopheles gambiae [31]): 3%; inhibition [46]: Dose-dependent effect; IC50 (Acetylcholinesterase [32]): 7.1 µM
S=C(NCCN1CCOCC1)Nc1ccc(Cl)cc1,,,,,,,,,,,,,,,,,,,,,inhibition [47]: inactive; inhibition (Aedes aegypti [43]): inactive; inhibition [44]: inactive; inhibition (Acetylcholinesterase [48]): inactive
